From PubChem
An excerpt weighted towards active compounds, which were near 2.5% of everything screened.
E-sel inducer: E-selectin induction in HUVECs, primary screen, imaging, HUVEC, immunofluorescence imaging, single point; normalized: neutral wells 0, TNF-alpha wells 100; activation, % at 7.58 µM; actives 0.37% (n = 260,000); AID 686992, 2013;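 active = mean E-selectin-positive cell signal at least 10% of the positive control, reached in at least 60% of replicates, without over 20% cell loss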
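Test system: HUVEC | Signal: Immunofluorescence imaging | Read-out: Percent E-selectin-positive cells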
miR-122 sensor: miR-122 Renilla sensor signal increase in Huh7, primary screen, miR-122 inhibitor project, cell-based, single point, plate reader; AID 602342, 2012; activation (reporter increase), % at 12.5 µM; Huh7 miR-122 Renilla luciferase sensor, 48 h; neutral wells = 0, positive control = 100; actives 0.3% (n = 340,000);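 active = mean replicate activation score at least 90 and every replicate individually at or above 90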;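 note: higher luciferase means less miR-122 activity so hits act as miR-122 inhibitors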
S100A4 MyoIIA: inhibitors of S100A4-myosin IIA peptide binding, primary screen, biochemical, fluorescence polarization, TAMRA-MyoIIA peptide. Protein S100-A4 (Homo sapiens), P26447. inhibition, % at 10.7 µM. actives 0.14% (n = 360,000). AID 652163, 2013;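 active = mean inhibition of at least 70% across replicates, with every replicate also reaching that level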
Target sequence (P26447 whole entry, looked up): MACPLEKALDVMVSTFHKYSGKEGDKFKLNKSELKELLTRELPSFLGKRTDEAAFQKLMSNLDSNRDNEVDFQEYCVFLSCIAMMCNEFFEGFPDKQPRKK
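Material: S100A4 monomer protein / Buffer or medium: 50 mM HEPES pH 7.2, 10 mM CaCl2, 100 mM KCl / Times: 5 min incubation before reading / Benchmarks: neutral control DMSO, positive control TFP / Reagent: labelled myosin peptide probe, 5 nM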
FGF22 binding-1: binders of human FGF22 protein, primary screen, FGF22 synaptogenesis inhibitor project, biophysical, thermal shift, single point; Fibroblast growth factor 22 (Homo sapiens), Q9HCT0; recombinant FGF22 thermal shift, SYPRO orange fluorescence; percent of sucrose octasulfate shift, DMSO zero; actives 1.5% (n = 340,000); activity (Tm shift, normalised), % at 9.99 µM;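 active = mean Tm shift, scaled 0 neutral to 100 positive control, at about 1.3% or above, every replicate too, limit read from the data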
Target sequence (Q9HCT0 whole entry, looked up): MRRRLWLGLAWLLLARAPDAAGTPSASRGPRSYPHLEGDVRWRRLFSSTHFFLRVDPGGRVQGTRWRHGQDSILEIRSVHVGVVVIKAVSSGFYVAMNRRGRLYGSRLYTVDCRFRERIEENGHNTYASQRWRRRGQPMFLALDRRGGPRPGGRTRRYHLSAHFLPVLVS
SIRT5 inh: SIRT5 desuccinylase inhibitors, primary screen, biochemical, fluorescence imaging, single point, set 5; NAD-dependent protein deacylase sirtuin-5, mitochondrial (Homo sapiens), Q9NXA8; Purified SirT5, succinyl-peptide AMC, trypsin-coupled fluorescence; inhibition, % at 15 µM; actives 1.1% (n = 330,000); in the data active = inhibition above about 15%
Target sequence (Q9NXA8 whole entry, looked up): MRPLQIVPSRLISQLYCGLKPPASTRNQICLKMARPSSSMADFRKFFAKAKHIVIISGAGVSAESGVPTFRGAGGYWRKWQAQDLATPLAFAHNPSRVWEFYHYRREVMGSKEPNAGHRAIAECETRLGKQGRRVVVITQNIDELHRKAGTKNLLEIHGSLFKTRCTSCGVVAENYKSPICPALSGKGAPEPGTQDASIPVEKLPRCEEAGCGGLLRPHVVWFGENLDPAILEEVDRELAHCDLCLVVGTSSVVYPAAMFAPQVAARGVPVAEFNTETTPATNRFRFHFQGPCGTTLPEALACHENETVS
FGF22 binding-2: binders of human FGF22 protein, dose response, FGF22 synaptogenesis inhibitor project, biophysical, thermal shift, cherry-pick retest. shares compounds with FGF22 binding-1. recombinant FGF22 thermal shift, SYPRO orange fluorescence. thermal shift activity, °C (ΔTm) at 38 µM. actives 2% (n = 1,000);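 active = fitted rise in melting shift crosses a set limit at or below the top valid dose tested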
FGF22 TSA: binders of human FGF22 protein, dose response, FGF22 synaptogenesis inhibitor project, biophysical, thermal shift, dry powder | Tm shift (activity), % at 38 µM | AID 743017, 2013 | shares compounds with FGF22 binding-1 | Thermal shift assay, SYPRO orange, melting temperature shift | 50 tested, under 10 active;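 active = compounds whose fitted dose curve of melting temperature shift rises past a set threshold within the tested doses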
TSA no protein: compound-only thermal shift signal without protein, dose response, artefact control for FGF22 binder project, biochemical, cherry-picked samples, RT-PCR instrument. AC50, µM (highest dose often 38 µM). AID 743019, 2013. compound-only SYPRO orange thermal shift counter-screen, no protein. actives 2% (n = 1,000). shares compounds with FGF22 binding-1;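 active = rising signal whose fitted curve reaches the 0.54 level within the top valid dose, showing a melting point, actives reach about 13 µM in these data; inactive = the rest, including activity in the opposite direction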; note: value is where the raw curve crosses a fixed level and not half-maximal
Starred values were filed as active, the others as inactive; i = inactive; nt = no result given; [ ] = remark or other dose.

SMILES	E-sel inducer	miR-122 sensor	S100A4 MyoIIA	FGF22 binding-1	SIRT5 inh	FGF22 binding-2	TSA no protein	others
Nc1nonc1N/N=C\c1ccccc1	nt	-1	-1	2.0*	-1	0.6	i
C[C@H](CO)N1C[C@H](C)[C@@H](CN(C)C(=O)C2CC2)OCc2ccccc2-c2ccccc2C1=O	0	nt	2	11*	-1	0.007[42 µM]	i
O=C(N/N=C/c1cccc(Oc2ccccc2)c1)c1cccc(O)c1	0	4	3	1.5*	-3	0.029	i	FGF22 TSA=0
CC(C)(C)c1cc(CCC(=O)NCc2ccncc2)cc(C(C)(C)C)c1O	nt	-2	nt	nt	nt	nt	nt
COc1ccc(C(=O)C2CCCN(C(=O)c3c4c(nn3C)CCCC4)C2)cc1F (centres undefined)	nt	nt	10	nt	-3	nt	nt
COc1ccc(NC(=O)Nc2ccc3c(c2)C(=O)N([C@@H](C)CO)C[C@H](C)[C@@H](CN(C)C(=O)Nc2ccc(F)cc2)O3)cc1	2	-4[16.7 µM]	-9	0	2	nt	nt
N#Cc1ccc(NC(=O)Nc2cccc(C#N)c2)cc1	0	nt	-8	1.9*	5	nt	6.4µM*
Cc1cccc(NC(=O)c2ccc(-c3ccccc3[N+](=O)[O-])o2)c1	nt	nt	-4	1.6*	1	0.2	i
COc1ccc(CN(C)C[C@H]2Oc3c(NS(C)(=O)=O)cccc3C(=O)N([C@@H](C)CO)C[C@H]2C)cc1	0	1[16.7 µM]	11	3.1*	2	0.026	i
COc1ccc(/C=N/NC(=O)c2cccc([N+](=O)[O-])c2)cc1OC	nt	nt	4	1.6*	-1	0.034	i
COc1ccc2c3c([nH]c2c1)[C@H](CO)N(Cc1ccc(Cl)cc1)CC31CN(Cc2nccs2)C1	0	nt	-28	0	-5	nt	nt
COCC(=O)N1C[C@H]2[C@@H](c3ccccc31)[C@H](CO)N2C(=O)Nc1ccccc1F	0	0[16.7 µM]	5	1.5*	-22	-0.044	i
CCCCC(=O)OCC(=O)C1(O)Cc2c(O)c3c(c(O)c2C(OC2CC(NC(=O)C(F)(F)F)C(O)C(C)O2)C1)C(=O)c1c(OC)cccc1C3=O (centres undefined)	0	3	34	0	-3	nt	nt
CC(C)CC#Cc1cnc2c(c1)C(=O)N([C@@H](C)CO)C[C@H](C)[C@@H](CN(C)Cc1ccccn1)O2	0	-4[16.7 µM]	-4	1.6*	-1	0.1	i
COc1ccccc1NC(=O)Nc1cccc(NC(C)=O)c1	2	4	-2	3.1*	0	0.016	i
Cc1ccc(CCNc2ncnc(Cl)c2N)cc1	0	nt	4	1.7*	nt	-0.12	i
COc1ccccc1S(=O)(=O)N[C@H]1CC[C@@H](CCn2cc(C3CCCC3)nn2)O[C@H]1CO	0	nt	-40	0	3	nt	nt
Cc1cc(C)cc(N(CC(=O)NC2CCC(C)CC2)S(=O)(=O)c2c(C)noc2C)c1 (centres undefined)	nt	4	0	1.4*	nt	-0.055	i
Cc1cccnc1NC(=O)CCCN1C(=O)c2ccccc2C1=O	nt	-2	4	17*	0	0.22	i
CCNC(=O)NC(=O)CSc1ccccc1F	nt	0	nt	nt	nt	nt	nt
COc1cc(C(=O)NC(=S)Nc2ccccc2[N+](=O)[O-])cc(OC)c1OC	nt	-5	2	1.8*	2	0.13	i
C[C@H](CO)N1C[C@H](C)[C@H](CN(C)Cc2ccc(-c3ccccc3)cc2)Oc2c(NS(C)(=O)=O)cccc2C1=O	0	-2[16.7 µM]	6	0	-2	nt	nt
O=C(C[C@@H]1CC[C@@H]2[C@H](COC[C@@H](O)CN2C(=O)Nc2cccc(Cl)c2)O1)NCC1CCCCC1	0	-4[16.7 µM]	-22	14*	1	0.033	i
COc1ccc2c3c([nH]c2c1)[C@H](CO)N(C(=O)c1cnccn1)CC31CCN(S(C)(=O)=O)CC1	0	nt	6	0	-5	nt	nt
C[C@H]1CCCCO[C@H](CN(C)C(=O)Nc2ccc(F)cc2)[C@@H](C)CN([C@@H](C)CO)C(=O)c2cc(N(C)C)ccc2O1	0	-1[16.7 µM]	nt	nt	nt	nt	nt
SMILES	E-sel inducer	miR-122 sensor	S100A4 MyoIIA	FGF22 binding-1	SIRT5 inh	FGF22 binding-2	TSA no protein	others
C[C@H]1C=C(C(=O)Nc2ccccc2)O[C@@H](OCCCCO)C1	nt	nt	15	0	4	nt	nt
CC(C)C#Cc1ccc([C@H]2[C@H](CO)N3C(=O)CN(C(=O)C4CCCCC4)C[C@@H]23)cc1	0	nt	1	1.6*	-2	0.47	i
CC(C)C#Cc1cnc2c(c1)C(=O)N([C@@H](C)CO)C[C@@H](C)[C@H](CN(C)C(=O)c1cnccn1)O2	0	14[16.7 µM]	3	1.3*	2	0.028	i
Cc1ccc(S(=O)(=O)Nc2ccc3c(c2)CC(=O)N([C@@H](C)CO)C[C@@H](C)[C@H](CN(C)Cc2ccc4c(c2)OCO4)O3)cc1	1	-2[16.7 µM]	11	0	6	nt	nt
C=CCc1cccc2cc(C(=O)O)c(=O)oc12	nt	0	nt	nt	nt	nt	nt
Cc1noc(NS(=O)(=O)c2ccc(NC(=O)c3cccc(S(=O)(=O)N(C)c4ccccc4)c3)cc2)c1C	nt	-3	-23	1.6*	2	-0.17	i
